Results: ChEMBL document CHEMBL1152134, “Synthetic chalcones as efficient inhibitors of Mycobacterium tuberculosis protein tyrosine phosphatase PtpA” (Bioorg Med Chem Lett, 2008)

target: T1, Low molecular weight protein-tyrosine phosphatase A (Mycobacterium tuberculosis) (UniProt P9WIA1); assay: Inhibition of Mycobacterium tuberculosis recombinant protein tyrosine phosphatase assessed as enzyme activity at 25 uM; parameters: scale not given: the % may be the effect or the level left
T1 sequence (whole entry): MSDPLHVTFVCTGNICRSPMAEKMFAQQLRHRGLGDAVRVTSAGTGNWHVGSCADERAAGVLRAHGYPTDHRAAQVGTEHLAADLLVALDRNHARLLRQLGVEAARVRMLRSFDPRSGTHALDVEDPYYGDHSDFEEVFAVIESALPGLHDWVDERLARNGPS
Procedure, shortened: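 His-tagged recombinant M. tuberculosis PtpA expressed from pET28a. Compound diluted in 25 mM bis-Tris–HCl pH 8.0, 20 mM imidazole pH 7.0, 40 mM DTT and 40 mM pNPP substrate; enzyme added to start. Incubated 20 min at 37 °C, absorbance at 410 nm read every 2 min. Controls: no enzyme; enzyme with DMSO. Percent activity averaged from two experiments in triplicate.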

Structure (SMILES) | Activity
COc1ccc(C(=O)/C=C/c2cccc3ccccc23)cc1 | 82.4%
O=C(/C=C/c1cccc2ccccc12)c1cccc(O)c1 | 79.5%
COc1cc(OC)c(C(=O)/C=C/c2ccc(Cl)c(Cl)c2)c(OC)c1 | 99%
O=C(/C=C/c1ccc2c(c1)OCO2)c1ccccc1 | 103%
O=C(/C=C/c1ccc2c(c1)OCO2)c1ccccc1O | 103%
COc1ccc(C(=O)/C=C/c2cccc3ccccc23)c(OC)c1 | 80%
COc1cc(OC)c(C(=O)/C=C/c2cccc([N+](=O)[O-])c2)c(OC)c1 | 100%
COc1cc(C(=O)/C=C/c2ccc3c(c2)OCO3)ccc1O | 80%
COc1ccc(OC)c(C(=O)/C=C/c2ccc3ccccc3c2)c1 | 42.5%
COc1cc(O)c(C(=O)/C=C/c2cccc([N+](=O)[O-])c2)c(OC)c1 | 92%
COc1ccc(C(=O)/C=C/c2ccc3c(c2)OCO3)cc1OC | 99%
O=C(/C=C/c1ccc2ccccc2c1)c1ccccc1O | 74.6%
O=C(/C=C/c1cccc2ccccc12)c1ccccc1O | 24%
O=C(/C=C/c1ccc2ccccc2c1)c1ccc([N+](=O)[O-])cc1 | 89%
COc1cc(C(=O)/C=C/c2ccc3c(c2)OCO3)cc(OC)c1OC | 82.4%
O=C(/C=C/c1ccc2c(c1)OCO2)c1ccc(Br)cc1 | 86%
O=C(/C=C/c1cccc2ccccc12)c1ccccc1 | 62.7%
COc1cc(OC)c(C(=O)/C=C/c2ccc3ccccc3c2)c(OC)c1 | 104%

Structure (SMILES) | Activity
COC1C=C(C(=O)/C=C/c2ccc3ccccc3c2)C=CC1O (centres undefined) | 61%
COc1ccc(OC)c(C(=O)/C=C/c2cccc3ccccc23)c1 | 54%
COc1ccc(OC)c(C(=O)/C=C/c2ccc3c(c2)OCO3)c1 | 91.3%
O=C(/C=C/c1cccc2ccccc12)c1ccc([N+](=O)[O-])cc1 | 82%
COc1cc(O)c(C(=O)/C=C/c2cccc(Cl)c2)c(OC)c1 | 87%
COc1cc(OC)c(C(=O)/C=C/c2cccc(Cl)c2)c(OC)c1 | 98%
O=C(/C=C/c1cccc2ccccc12)c1cccc([N+](=O)[O-])c1 | 88%
O=C(/C=C/c1ccc2c(c1)OCO2)c1cccc([N+](=O)[O-])c1 | 74%
O=C(/C=C/c1ccc2c(c1)OCO2)c1ccc([N+](=O)[O-])cc1 | 80.5%
COc1cc(O)c(C(=O)/C=C/c2cccc3ccccc23)c(OC)c1 | 84.4%
O=C(/C=C/c1cccc2ccccc12)c1ccc(Br)cc1 | 75%
COc1ccc(C(=O)/C=C/c2ccc3ccccc3c2)cc1OC | 31.5%
O=C(/C=C/c1ccc2ccccc2c1)c1cccc([N+](=O)[O-])c1 | 84%
O=C(/C=C/c1ccc2ccccc2c1)c1ccc(Br)cc1 | 89.2%
COc1ccc(C(=O)/C=C/c2ccc3c(c2)OCO3)cc1 | 94%
COc1cc(C(=O)/C=C/c2cccc3ccccc23)cc(OC)c1OC | 102%
COc1cc(C(=O)/C=C/c2ccc3ccccc3c2)cc(OC)c1OC | 109%

target: T2, Low molecular weight protein-tyrosine phosphatase A (Mycobacterium tuberculosis, UniProt P9WIA1); assay: Inhibition of Mycobacterium tuberculosis recombinant protein tyrosine phosphatase
T2 sequence (P9WIA1 whole entry): T1 sequence (whole entry)

Structure (SMILES) | IC50
COc1ccc(OC)c(C(=O)/C=C/c2ccc3ccccc3c2)c1 | 8.4 µM
O=C(/C=C/c1cccc2ccccc12)c1ccccc1O | 50.7 µM
COc1ccc(OC)c(C(=O)/C=C/c2cccc3ccccc23)c1 | 39.5 µM
COc1ccc(C(=O)/C=C/c2ccc3ccccc3c2)cc1OC | 23.1 µM
